Source: PubChem (several laboratories)
MT1-MMP act inh = blocks activation of human MT1-MMP. GFP/RFP ratio change, % at 20 µM. P50281. AID 651647. actives 0.061% (n = 360,000). HT1080 RFP-PRO-GFP cells, GFP/RFP ratio fluorescence, overnight; percent of plate control window, DMSO zero;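 active = GFP/RFP ratio change of at least 30% with cell ATP level not reduced by more than half and red fluorescence within 50% of control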
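Assay system: RFP-PRO-GFP reporter HT1080 cells; read-out basis: GFP/RFP fluorescence ratio; benchmarks: DMSO wells and RFP-L50D-GFP cells; doses: 20 µM single dose, 1% DMSO; schedule: overnight cell settling, then overnight compound exposure, 37 °C, 5% CO2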
CTSL1 counter = counter-screen for PFM18AAP inhibitors: inhibitors of F. hepatica cathepsin L1; recombinant F. hepatica cathepsin L1, Z-Leu-Arg-MCA fluorescence; inhibition, % at 5.96 µM; actives 0.49% (n = 300,000); AID 1906;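 active = inhibition above the mean of all tested compounds plus 3 SD, set per screening campaign, cut at about 17% in these data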;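 note: 0% = plate median of test compound wells and 100% = 1 µM Z-Phe-Ala-diazomethylketone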
DAGLB inh = blocks human DAGLB lipase activity; HEK293T DAGLB membrane lysate, EnzChek fluorogenic substrate; inhibition, % at 5.17 µM; actives 0.059% (n = 340,000); AID 504411; Q8NCG7; in the data active = inhibition above about 34%;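 note: 0% = enzyme with vehicle and 100% = wells lacking enzyme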
CendR NRP1 mod = NRP-1/CendR interaction modulation. FAM-RPARPAR peptide binding to NRP-1, fluorescence polarization. AID 602438. O14786. inhibition, % at 25 µM. actives 0.85% (n = 360,000);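 active = inhibition or corrected inhibition above about 18%, plus a signal ratio from 0.5 to 1.5, limit read from the data, passing the limit was not always enough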
Target sequence (O14786 whole entry, looked up): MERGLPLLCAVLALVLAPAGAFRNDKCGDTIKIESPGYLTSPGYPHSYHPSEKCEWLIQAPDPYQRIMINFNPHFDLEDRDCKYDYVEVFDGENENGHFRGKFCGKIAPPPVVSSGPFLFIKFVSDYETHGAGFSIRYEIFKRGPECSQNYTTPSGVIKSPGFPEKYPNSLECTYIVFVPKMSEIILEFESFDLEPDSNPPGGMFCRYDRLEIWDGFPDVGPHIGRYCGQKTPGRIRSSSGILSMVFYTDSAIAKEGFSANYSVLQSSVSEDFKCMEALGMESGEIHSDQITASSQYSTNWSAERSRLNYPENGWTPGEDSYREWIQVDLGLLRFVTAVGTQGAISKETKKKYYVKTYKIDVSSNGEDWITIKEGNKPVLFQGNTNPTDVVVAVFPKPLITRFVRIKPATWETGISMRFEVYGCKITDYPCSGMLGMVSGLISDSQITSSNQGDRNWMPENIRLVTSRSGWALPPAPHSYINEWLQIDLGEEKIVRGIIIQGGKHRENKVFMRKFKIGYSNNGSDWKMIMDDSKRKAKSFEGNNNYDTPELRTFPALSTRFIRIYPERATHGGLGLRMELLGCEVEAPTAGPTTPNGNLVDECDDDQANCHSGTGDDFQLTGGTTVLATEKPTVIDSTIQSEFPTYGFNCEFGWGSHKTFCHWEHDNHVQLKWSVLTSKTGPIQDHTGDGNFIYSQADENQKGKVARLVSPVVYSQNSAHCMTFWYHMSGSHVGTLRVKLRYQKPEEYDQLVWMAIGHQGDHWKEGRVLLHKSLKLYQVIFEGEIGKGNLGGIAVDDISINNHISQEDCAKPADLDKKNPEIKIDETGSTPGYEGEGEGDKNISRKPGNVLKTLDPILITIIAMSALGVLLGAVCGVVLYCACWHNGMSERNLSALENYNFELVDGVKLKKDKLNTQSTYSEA
UCH37 DUB inh = inhibitors of human deubiquitinating enzyme UCH37; inhibition, % (concentration not given with the values); actives 0.33% (n = 330,000); AID 588478; purified proteasome/UCH37, Ub-AMC cleavage fluorescence; Q9Y5K5;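 active = mean inhibition over replicate wells above about 20%, limit read from the data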;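 note: 0% = compound-free wells with enzyme and 100% = wells lacking proteasome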
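Material: human UCH37 enzyme supplied as purified proteasome complex / Amount: 0.15 nM proteasome as dispensed / Buffer or medium: pH 7.4 Tris-HCl (50 mM) with ovalbumin, ATP-MgCl2, DTT / Times: preincubation 30 min, reaction 25 min, room temperature / Technique: AMC fluorescence from Ub-AMC cleavage, excitation 355 nm, emission 460 nm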
* marks the source's active call; other numbers are inactive results; i = inactive; . = not tested or not shown. In the library only some 1.5% were active in any assay of this set; here they are far more common.

SMILES	MT1-MMP act inh	CTSL1 counter	DAGLB inh	CendR NRP1 mod	UCH37 DUB inh
CC(=O)N(CCCCl)C(C#N)c1ccccc1 (stereo not drawn)	0	-3	-1	10	3
CCOc1cc(N2CCOCC2)c(OCC)cc1NC(=O)c1ccccc1	5	3	-4	6	5
CC(Nc1ccc2ccccc2c1)C(=O)N/N=C/c1ccncc1 (stereo not drawn)	-1	.	2	25*	.
CSc1nc(NCCOCCO)c2sc3nc(-c4ccco4)c4c(c3c2n1)CCC4	-2	17*	3	-122	-32
NC1=C(Cl)C(=O)c2ccccc2C1=O	2	.	5	27*	.
Cc1cc2cc(CNC(=O)c3ccc(S(=O)(=O)N(C)C)cc3)ccc2n1C	32	-2	8	10	4
COc1ccc(C(C)=NNc2ncc(Cl)cc2Cl)c(O)c1	.	.	.	.	-14
Cc1c(NC(=O)c2c(F)c(F)c(F)c(F)c2F)c(=O)n(-c2ccccc2)n1C	-4	0	-1	1	2
Cc1cccc(C=NNC(=O)c2cccc(Cl)c2)n1	.	.	.	.	2
Nc1ccc(N(CCO)CCO)cc1	-13	13	-2	-11	5
COc1ccc2occ(C(=O)c3ccccc3)c2c1	-3	3	-7	0	5
Oc1c(Cl)cc(Cl)cc1/C=N/Nc1ncc(Br)cn1	5	0	0	38*	.
COc1cccc(C(=O)NNC2OC(CO)C(O)C2O)c1 (stereo not drawn)	6	19*	-1	5	2
O=C(CSc1ccc([N+](=O)[O-])cc1)NCC1CCCCC1	-3	-4	0	26*	3
COc1ccccc1NC(=S)N(Cc1ccc(Cl)cc1)CC1CCC(C(=O)O)CC1 (stereo not drawn)	0	0	1	28*	2
CC(=O)Nc1ccc(-c2cc(NC(C)=O)n(-c3ccccc3)n2)cc1	3	3	2	4	3
CON=C(C(=O)O)c1csc(NN=C(C)C)n1	.	.	.	.	6
Cc1csc(SCC(=O)Nc2cccc(S(=O)(=O)N3CCCC3)c2)n1	3	-2	0	26*	3
COCCn1nnnc1SCC(=O)c1ccc(F)cc1	-6	5	-3	-3	4
C=CCNC(=O)C(=O)NN=Cc1ccco1	.	.	.	.	7
CCN1C[C@@H]2[C@@H]3C(=O)N(Cc4ccccc4)C(=O)[C@@H]3[C@](Cc3ccccc3)(C1=O)N2C(=O)c1ccc(C(C)(C)C)cc1	-14	.	3	6	0
CC(=O)N1c2ccc(Cl)cc2C2C=CCC2C1c1cccc2ccccc12 (stereo not drawn)	-55	1	0	-5	48*
O=C(NCc1ccc2c(c1)OCO2)c1ccc(CS(=O)Cc2cccc(Cl)c2)o1 (stereo not drawn)	4	-6	0	10	4
Cc1cccc(S(=O)(=O)NC(=O)C2(C)CCN2C(=O)Cc2ccccc2)c1 (stereo not drawn)	2	.	.	1	.
Cc1cc(C(=O)CN2C(=O)C3CC=CCC3C2=O)c(C)n1-c1ccccc1 (stereo not drawn)	0	-1	-3	29*	-1
SMILES	MT1-MMP act inh	CTSL1 counter	DAGLB inh	CendR NRP1 mod	UCH37 DUB inh
COc1ccc(OC)c(C=NNC(=O)c2ccc3nc[nH]c3c2)c1	.	.	.	.	-101
COC(=O)C[C@H]1c2cc(F)cc(F)c2S(=O)(=O)N1C1CCN(Cc2ccccc2)CC1	2	0	0	27*	1
O=c1nc2sc(=Cc3ccc(-c4ccccc4[N+](=O)[O-])o3)c(=O)n2nc1-c1ccccc1	.	.	.	.	5
CCN(CC)Cc1c(O)ccc2c(C)c(CC(=O)OC)c(=O)oc12	4	6	-2	47*	i
CC(=NNC(=O)C(=O)Nc1cc(Cl)ccc1Cl)c1ccncc1	.	.	.	.	4
Cc1cc(=O)[nH]c(Nc2ccc(Cl)cc2)n1	0	1	0	22*	5
O=C(CSc1nnc(-c2cccs2)o1)OC1CCCCC1	2	1	-9	34*	0
Cc1ccc(C(=O)N2[C@@H]3CN(C)C(=O)[C@@]2(C)[C@H]2C(=O)N(Cc4ccccc4)C(=O)[C@@H]32)cc1	4	.	0	10	1
O=c1cc(-c2cccc([N+](=O)[O-])c2)[nH][nH]1	7	1	8	-3	7
CNc1cccccc1=S	-3	-1	0	25*	11
Fc1ccc(C=NN2CCOCC2)c(F)c1	.	.	.	.	2
CC(=O)O[C@H]1C(=O)[C@@]2(C)[C@H]([C@H](OC(=O)c3ccccc3)[C@]3(O)C[C@H](OC(=O)[C@H](O)[C@@H](NC(=O)c4ccccc4)c4ccccc4)C(C)=C1C3(C)C)[C@]1(OC(C)=O)CO[C@@H]1C[C@@H]2O	-8	19*	0	13	1
COc1ccc(-c2csc(Nc3cccnc3)n2)cc1	7	-1	-1	25*	-1
COc1ccc(/C=C2\SC(=S)N(N3C(=O)CCC3=O)C2=O)cc1O	4	2	4	36*	6
CC(C=NNC(=O)c1ccc(CN2c3cccc4cccc(c34)S2(=O)=O)cc1)c1ccccc1 (stereo not drawn)	.	.	.	.	-91
C=CCN1c2ccccc2[C@]23C[C@@H](C(=O)OC)N(C(=O)C4CCC4)C2=NC(C(=O)OC)=C(C(=O)OC)[C@H]13	-3	3	-1	25*	5
O=C(N/N=C/c1cccc([N+](=O)[O-])c1)c1ccc2c(c1)OCCO2	5	1	-5	6	.
COc1ccc(CNC(=O)CCNS(=O)(=O)c2ccc(Cl)cc2)cc1	3	2	1	28*	-1
C=CC#CC[N+]1(CC#Cc2ccccc2)CCOCC1	-4	.	1	21*	29*
O=C(COc1ccccc1F)Nc1cc(S(=O)(=O)Nc2cccc(Cl)c2)ccc1O	7	.	9	25*	2
Cc1ccc2nc(NCCNC(=O)c3ccccc3)c(C#N)cc2c1	-1	38*	-2	-25	-105
COc1ccc(OC)c(C(=O)COC(=O)CNC(=O)C2CCCCC2)c1	-4	33*	-1	2	-3
CCOc1ccc(Nc2nc(N)nc(CSC(=S)N3CCOCC3)n2)cc1	2	18*	1	5	3
O=C(COC(=O)c1ccc[nH]c1=O)NCCc1ccc(Cl)cc1Cl	4	18*	2	-1	-1
O=c1c2ccccc2nc2n1C(CSc1ccc(F)cc1)CS2 (stereo not drawn)	1	1	0	29*	1
OCCOCCn1c(C(CO)Nc2nc(-c3ccccc3Br)cs2)nc2ccccc21 (stereo not drawn)	-4	21*	3	-5	3
Cc1cccc(C)c1N(CC(=O)NN=Cc1cc(Br)c(C)o1)S(C)(=O)=O	.	.	.	.	6
COc1ccc2ccccc2c1C(=O)/C=C\c1ccoc1	-4	23*	-3	-10	9
Cc1nc(N)nc(Nc2ccc(C#N)cc2)c1Br	2	-2	-5	17*	6
